From the array DNA melting data of Ke et al. (doi:10.1101/2024.01.08.574731)

Tests used:
[1] = melting temperature; fluorescence melt of hairpins on a sequencing array, two-state fit, raised by 9.35 °C to match UV melts; conditions: sodium 0.088 M
Procedure, shortened: (§1)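 In 50 mM Na-HEPES pH 8.0 containing 25 mM NaCl, hairpins from the library on a sequenced MiSeq flow cell were imaged for Cy3 fluorescence at 2.5 °C steps up to 60 °C, with Cy3 and quencher oligos annealed. After normalisation to pre-quench Cy3 and to control constructs, two-state fits with bootstrapping gave melting temperature and folding enthalpy. Four replicates were combined by inverse-variance weighting, and fitted temperatures were shifted up by 9.35 °C to match UV melts.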

[2] = folding enthalpy; higher = less favourable; fluorescence melt of hairpins on a sequencing array, two-state fit; conditions: sodium 0.088 M
Procedure, shortened: as §1

| Sequence | Tm [1] | folding enthalpy [2] |
| --- | --- | --- |
| GAGCAGGAAACTGCTC ((((((....)))))) | 62.3 °C | -37.8 kcal/mol |
| GGATATGGAAACACATCC ((((.((....)).)))) | 31.5 °C | -26.3 kcal/mol |
| GTCCGTCGAAAGACGAC (((.(((....)))))) | 50.6 °C | -13.4 kcal/mol |
| GAATCGGGAAACTGATTC (((((.(....).))))) | 45.5 °C | -38.9 kcal/mol |
| GATGTCGGAAACGATGTC ((..(((....)))..)) | 39.9 °C | -32.6 kcal/mol |
| GATCAGAGACTGATC ((((((...)))))) | 48 °C | -31.4 kcal/mol |
| GATCTGCGCCCAGATC ((((((....)))))) | 48.4 °C | -29.2 kcal/mol |
| CGAACGAAAGTTCG (((((....))))) | 68.7 °C | -29.2 kcal/mol |
| GCTAAGCGAAAGCTTGGC ((.((((....)))).)) | 62.9 °C | -34.3 kcal/mol |
| GCGAAATCGAAAGATCGC (((..(((....)))))) | 47.5 °C | -28.1 kcal/mol |
| GATCCGACAACGGATC ((((((....)))))) | 57 °C | -35 kcal/mol |
| GCCACGCGAAAGCCTGGC ((((.((....)).)))) | 59.6 °C | -30.4 kcal/mol |
| CGCGGAACTTCCGCG ((((((...)))))) | 61.3 °C | -37.8 kcal/mol |
| GACAAGGGAAACTTTGTC (((((.(....).))))) | 36.9 °C | -27.1 kcal/mol |
| GCACAAACGAAAGTTTGC (((..(((....)))))) | 39.7 °C | -11.2 kcal/mol |
| GACCTGCGAAAGCATGTC (((.(((....))).))) | 49.9 °C | -28.4 kcal/mol |
| GATCCATTCTGGATC ((((((...)))))) | 54.3 °C | -33.2 kcal/mol |
| GTGCATGGAAACATGCAC (((((((....))))))) | 68.6 °C | -33.8 kcal/mol |
| GGTTTAGGAAACTAGACC (((.(((....))).))) | 37.5 °C | -30.2 kcal/mol |
| GCCTGAGGAAACTCGGGC (((.(((....))).))) | 57.4 °C | -40.8 kcal/mol |
| GGGCGCCGAAAGGCTCCC (((.(((....))).))) | 60.7 °C | -25.7 kcal/mol |
| GCGATCATTCGC ((((....)))) | 50.7 °C | -26.6 kcal/mol |
| CGCCGGCGGAAACGCGCG (((..(((....)))))) | 51.5 °C | -21.1 kcal/mol |
| GGAAACGGAAACGTCTCC (((.(((....))).))) | 37.2 °C | -23.6 kcal/mol |

| Sequence | Tm [1] | folding enthalpy [2] |
| --- | --- | --- |
| GATCCACACTGGATC ((((((...)))))) | 50.7 °C | -33.2 kcal/mol |
| GGACGGGGAAACCCGTTC (.(((((....))))).) | 56.1 °C | -21.4 kcal/mol |
| GGCTACCGAAAGGTGCC (((.(((....)))))) | 61.2 °C | -31.3 kcal/mol |
| CTGACGAAAGTCAG (((((....))))) | 65 °C | -29 kcal/mol |
| GTCCCCGAAAGGGGGAC ((((((....))).))) | 68.5 °C | -17.1 kcal/mol |
| GAACTACGAAAGTAATTC (((.(((....))).))) | 31.5 °C | -17.3 kcal/mol |
| GATCTTAAGCAAGATC ((((((....)))))) | 40.1 °C | -31.3 kcal/mol |
| GAAGGCGGAAACGCTTTC (((.(((....))).))) | 48.2 °C | -24.9 kcal/mol |
| GAACTGACGAAAGTCTTC (((..(((....)))))) | 23.7 °C | -8.83 kcal/mol |
| GATCCCAAACGGGATC ((((((....)))))) | 59.7 °C | -35.3 kcal/mol |
| GTCGTCGAAAGACCGAC ((((((....))).))) | 50.7 °C | -23.5 kcal/mol |
| GCAAGCGAAAGCTTGTGC ((((((....)))..))) | 66.7 °C | -16.9 kcal/mol |
| GTGCTACCGAAAGGTCAC (((..(((....)))))) | 37 °C | -15.5 kcal/mol |
| GCGTAAGGAAACTTATGC ((.((((....)))).)) | 45.6 °C | -31.2 kcal/mol |
| GGTATCGAAAGATCGACC ((((((....)))..))) | 27.8 °C | -16.9 kcal/mol |
| GGCTAGCGAAAGCTTGCC (((.(((....))).))) | 65.6 °C | -36.3 kcal/mol |
| GCGTCGGTACGC ((((....)))) | 52.8 °C | -19.3 kcal/mol |
| GATCATATCATGATC ((((((...)))))) | 50.4 °C | -37.2 kcal/mol |
| TTATCGAAAGATAA (((((....))))) | 36.5 °C | -14.7 kcal/mol |
| GTTCACGAAAGTGCGAAC ((((((....)))..))) | 31.6 °C | -10.7 kcal/mol |
| GGTCCCGAAAGGGCAACC ((((((....)))..))) | 38.4 °C | -12.4 kcal/mol |
| GCGAGAGGAAACTCTCAC (.(((((....))))).) | 39 °C | -17.9 kcal/mol |
| GCCAAAGCGAAAGCTGGC (((..(((....)))))) | 59.7 °C | -26.1 kcal/mol |
| GTGATAGCGAAAGCTCAC (((..(((....)))))) | 44.9 °C | -18.9 kcal/mol |

| Sequence | Tm [1] | folding enthalpy [2] |
| --- | --- | --- |
| GATCTCTTTTGAGATC ((((((....)))))) | 55 °C | -39.2 kcal/mol |
| GACTGTGAAAACAGTC ((((((....)))))) | 58.5 °C | -34.1 kcal/mol |
| GTTAGCCGAAAGGCCAAC (((.(((....))).))) | 40.3 °C | -16 kcal/mol |
| GACTAAGCGAAAGCTGTC (((..(((....)))))) | 45 °C | -15 kcal/mol |
| GCCTAGCGAAAGCTAAGC ((.((((....)))).)) | 48.9 °C | -17.1 kcal/mol |
| GTCGGTGGAAACATCGAC ((((.((....)).)))) | 53.9 °C | -45.1 kcal/mol |
| GGACCAGGAAACTGGTTC (.(((((....))))).) | 51.8 °C | -24.6 kcal/mol |
| GAACGCGAAAGCGCGTTC ((((((....)))..))) | 63.1 °C | -25.5 kcal/mol |
| GGTTTTGGAAACAAAACC (((((((....))))))) | 58.6 °C | -50.2 kcal/mol |
| GAGTGACGAAAGTCGCTC (((.(((....))).))) | 64.8 °C | -38.9 kcal/mol |
| GGATGCGAAAGCATATCC ((((((....)))..))) | 43.8 °C | -14.9 kcal/mol |
| GATCGATTAATCGATC ((((((....)))))) | 55.9 °C | -43.9 kcal/mol |
| GGTCGCGAAAGCGAGACC ((((((....)))..))) | 51.6 °C | -13.5 kcal/mol |
| GCGTCCGTACGC ((((....)))) | 52.3 °C | -26.8 kcal/mol |
| GAAGACGGAAACGTTTTC (((.(((....))).))) | 41.1 °C | -32.6 kcal/mol |
| GATCGTATTGACGATC ((((((....)))))) | 55 °C | -22.8 kcal/mol |
| GATCACCACGGTGATC ((((((....)))))) | 62.9 °C | -41.4 kcal/mol |
| GGGAGCCGAAAGGCCCC (((.(((....)))))) | 69 °C | -20.1 kcal/mol |
| GGTCGCGGAAACGTGACC ((((.((....)).)))) | 63.5 °C | -51.2 kcal/mol |
| GATCACCCGGTGATC ((((((...)))))) | 56.3 °C | -44.2 kcal/mol |
| GATCGTAAGGACGATC ((((((....)))))) | 53.4 °C | -31.8 kcal/mol |
| GATCCAGCTTGGATC ((((((...)))))) | 52 °C | -32.9 kcal/mol |
| GCTGACGAAAGTCATAGC ((((((....)))..))) | 47.1 °C | -15.9 kcal/mol |
| GATCCTCCATAGGATC ((((((....)))))) | 51.1 °C | -33.5 kcal/mol |

| Sequence | Tm [1] | folding enthalpy [2] |
| --- | --- | --- |
| GTGCACGGAAACGTACAC (((.(((....))).))) | 48.5 °C | -31.8 kcal/mol |
| GGGTACGAAAGTAGGCCC ((((((....)))..))) | 38.6 °C | -20.1 kcal/mol |
| GGCCCCGAAAGGGTGGCC ((((((....)))..))) | 61.6 °C | -22.7 kcal/mol |
| GCTTTCGAAAGAACGAGC ((((((....)))..))) | 28.9 °C | -15.1 kcal/mol |
| GCGACTTTCGC ((((...)))) | 49 °C | -21.8 kcal/mol |
| GCTGAGCGAAAGCTGTGC ((..(((....)))..)) | 45.5 °C | -17.8 kcal/mol |
| GGATCTCGAAAGAGTCC (((.(((....)))))) | 49.3 °C | -25.1 kcal/mol |
| GGTCTTCGAAAGAATACC (((.(((....))).))) | 39.1 °C | -32.9 kcal/mol |
| GCGGAGCGAAAGCGCGGC ((.(.((....)).).)) | 58.6 °C | -15.3 kcal/mol |
| GGATCACCGAAAGGTTCC (((..(((....)))))) | 30.3 °C | -13.1 kcal/mol |
| GATCCTTCCGAGGATC ((((((....)))))) | 53.1 °C | -43.5 kcal/mol |
| GTGGGCGGAAACGTCCAC ((((.((....)).)))) | 64.7 °C | -41.7 kcal/mol |
| GACAACGAAAGTTCGTC ((((((....))).))) | 42.6 °C | -21 kcal/mol |
| GAGCTGGGAAACCGGCTC ((((.((....)).)))) | 59.2 °C | -38.5 kcal/mol |
| GAGGCCGAAAGGCCACTC ((((((....)))..))) | 60.4 °C | -10.2 kcal/mol |
| GCAGGCGAAAGCCAATGC ((((((....)))..))) | 49.1 °C | -15.5 kcal/mol |
| GATCTTCAATAAGATC ((((((....)))))) | 39.8 °C | -30.6 kcal/mol |
| GTCGGCTCGAAAGAGGAC (((..(((....)))))) | 32.2 °C | -16 kcal/mol |
| GATCGTATAAACGATC ((((((....)))))) | 54.7 °C | -31.9 kcal/mol |
| GCATGCGAAAGCAATGC ((((((....))).))) | 64.2 °C | -31 kcal/mol |
| GGCAGGGGAAACCCTGTC (.(((((....))))).) | 55.9 °C | -29.9 kcal/mol |
